Measured values from ChEMBL document CHEMBL2057186, “Application of the bicyclo[1.1.1]pentane motif as a nonclassical phenyl ring bioisostere in the design of a potent and orally active γ-secretase inhibitor” (J Med Chem, 2012).
In brackets after ≈: the same amount, converted by molar mass.

Assays:
Gamma-secretase = assay: Inhibition of gamma secretase-mediated amyloid beta42 production in human H4 cells expressing human wild-type APP
[1] = Apparent permeability from apical to basal side of dog RRCK cells; format: ADME, cell-based, Canis lupus familiaris, MDCKII-LE; conditions: MDCK
Procedure, shortened: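 Absorptive (A to B) permeability was measured in RRCK cells, a Madin–Darby canine kidney subline isolated for low transporter activity. It estimates intrinsic passive permeability.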

Homo sapiens = species: Homo sapiens; assay: Selectivity for human gamma-seretase over notch signalling protein
P-gp = assay: Efflux ratio of apparent permeability from basal to apical side to apical to basal side of MDCK cells expressing human P-gp; format: ADME, cell-based, Canis lupus familiaris; conditions: dog, MDCK-MDR1
Procedure, shortened: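 Monolayers were MDCK cells transfected with the human P-glycoprotein (MDR1) gene. Permeability was measured basolateral-to-apical and apical-to-basolateral, and the BA/AB ratio was reported.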

[2] = Kinetic solubility of the solubility of the compound at pH 6.5; format: physicochemical; conditions: buffer, read-out: Kinetic_solubility
Procedure, shortened: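 Kinetic solubility was measured in aqueous buffer at pH 6.5.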

IC50 (Gamma-secretase) | Papp A→B [1] | Selectivity Index (Homo sapiens) | efflux ratio (P-gp) | solubility kinetic [2] | Structure (SMILES)
12.3 nM | 14.1 ×10⁻⁶ cm/s |  |  |  | NC(=O)[C@@H](CCC(F)(F)F)N(C[C@H]1C[C@@H](c2ncon2)C1)S(=O)(=O)c1ccc(Cl)cc1
1.04 nM | 19.7 ×10⁻⁶ cm/s | 570 | 2.05 | 44.5 µM (≈ 20.5 µg/mL) | N#Cc1ccc(CN([C@H](CCC(F)(F)F)C(N)=O)S(=O)(=O)c2ccc(Cl)cc2)cc1
2.75 nM | 15.7 ×10⁻⁶ cm/s |  |  |  | N#C[C@H]1CC[C@H](CN([C@H](CCC(F)(F)F)C(N)=O)S(=O)(=O)c2ccc(Cl)cc2)CC1 (stereo in doubt; 21)
9.6 nM | 29.9 ×10⁻⁶ cm/s |  |  |  | N#CC1(CN([C@H](CCC(F)(F)F)C(N)=O)S(=O)(=O)c2ccc(Cl)cc2)CC1
14.7 nM | 9.94 ×10⁻⁶ cm/s |  |  |  | N#C[C@@H]1C[C@H]1CN([C@H](CCC(F)(F)F)C(N)=O)S(=O)(=O)c1ccc(Cl)cc1
0.99 nM | 30.2 ×10⁻⁶ cm/s | 467 | 2.04 | 272 µM (≈ 122 µg/mL) | N#CC12CC(CN([C@H](CCC(F)(F)F)C(N)=O)S(=O)(=O)c3ccc(Cl)cc3)(C1)C2
6.92 nM | 21.5 ×10⁻⁶ cm/s |  |  |  | N#C[C@H]1C[C@@H]1CN([C@H](CCC(F)(F)F)C(N)=O)S(=O)(=O)c1ccc(Cl)cc1
87.1 nM | 27.6 ×10⁻⁶ cm/s |  |  |  | N#CCCCN([C@H](CCC(F)(F)F)C(N)=O)S(=O)(=O)c1ccc(Cl)cc1
7.47 nM | 25.7 ×10⁻⁶ cm/s |  |  |  | C[C@]1(C#N)C[C@@H](CN([C@H](CCC(F)(F)F)C(N)=O)S(=O)(=O)c2ccc(Cl)cc2)C1
24.4 nM | 29.6 ×10⁻⁶ cm/s |  |  |  | NC(=O)[C@@H](CCC(F)(F)F)N(CCc1ncon1)S(=O)(=O)c1ccc(Cl)cc1
